Reference: ChEMBL document CHEMBL1158785, “Polyoxygenated steroids from the gorgonian Isis hippuris” (J Nat Prod, 2005)
≈ marks a conversion by molar mass, not a printed value.

Experiments:
MCF7 = experiment: Cytotoxicity against human MCF7 cells after 3 days by MTT assay; format: functional, cell-based; conditions: MCF7, 72 h
Summary of the method: (§1)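 Freshly trypsinized cells seeded at 5000-10 000 per well, compounds added from DMSO-diluted stock; 3 days culture. Attached cells then given MTT (0.5 mg/mL, 1 h), formazan dissolved in DMSO, absorbance read at 550 nm. IC50 taken as concentration reducing cell growth by 50%.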

[1] = Cytotoxicity against human Hep3B cells after 3 days by MTT assay; format: functional, cell-based, Hep 3B2; conditions: 72 h; summary of the method: as §1
HepG2 = experiment: Cytotoxicity against human HepG2 cells after 3 days by MTT assay; format: functional, cell-based; conditions: HepG2, 72 h; summary of the method: as §1
MDA-MB-231 = experiment: Cytotoxicity against human MDA-MB-231 cells after 3 days by MTT assay; format: functional, cell-based; conditions: MDA-MB-231, 72 h; summary of the method: as §1

| Compound | IC50 (MCF7) [µg/mL] | IC50 [1] [µg/mL] | IC50 (HepG2) [µg/mL] | IC50 (MDA-MB-231) [µg/mL] |
| --- | --- | --- | --- | --- |
| CC(=O)O[C@H]1C[C@@H]2CC[C@@H]3[C@H]([C@@H](O)C[C@@]4(C)[C@H]3C[C@@H]3O[C@]5(C[C@H](C)C(C)(C)O5)[C@](C)(O)[C@@H]34)[C@@]2(C)C[C@H]1O | 2.41 (≈ 4.63 µM) | 1.46 (≈ 2.8 µM) | 2.06 (≈ 3.96 µM) | 0.74 (≈ 1.42 µM) |
| C[C@H]1C[C@]2(O[C@H]3C[C@H]4[C@@H]5CC[C@H]6C[C@H](O)[C@H](O)C[C@]6(C)[C@H]5[C@@H](O)C[C@]4(C)[C@H]3[C@@]2(C)O)OC1(C)C | 0.59 (≈ 1.23 µM) | 0.77 (≈ 1.61 µM) | 0.62 (≈ 1.3 µM) | 0.75 (≈ 1.57 µM) |
| CC(=O)O[C@@H]1CC[C@@]2(C)[C@@H](CC[C@@H]3[C@@H]2[C@@H](O)C[C@]24[C@H](O)O[C@]5(C)[C@H]2[C@H](C[C@@H]34)O[C@]52C[C@H](C)C(C)(C)O2)C1 [HIPPURISTANOHEMIACETAL] | 12.7 (≈ 24.5 µM) | – | > 20 | > 20 |
| CC(=O)O[C@@H]1C[C@@]2(C)[C@@H](CC[C@@H]3[C@@H]2[C@@H](O)C[C@@]2(C)[C@H]3C[C@@H]3O[C@]4(C[C@H](C)C(C)(C)O4)[C@](C)(O)[C@@H]32)C[C@@H]1O [EPIHIPPURIN 1] | 4.54 (≈ 8.72 µM) | 0.68 (≈ 1.31 µM) | 4.64 (≈ 8.91 µM) | 2.64 (≈ 5.07 µM) |
| C[C@H]1C[C@]2(O[C@H]3C[C@H]4[C@@H]5CC[C@H]6C[C@H](O)CC[C@]6(C)[C@H]5[C@@H](O)C[C@]4(C)[C@H]3[C@@]2(C)O)OC1(C)C [EPIHIPPURISTANOL] | 0.2 (≈ 0.432 µM) | 0.1 (≈ 0.216 µM) | 0.08 (≈ 0.173 µM) | 0.13 (≈ 0.281 µM) |
| CC(=O)O[C@@H]1C[C@@]2(C)[C@@H](CC[C@@H]3[C@@H]2[C@@H](O)C[C@@]2(C)[C@H]3C[C@@H]3O[C@@]4(C[C@H](C)C(C)(C)O4)[C@](C)(O)[C@@H]32)C[C@@H]1O | 0.53 (≈ 1.02 µM) | 0.1 (≈ 0.192 µM) | 0.56 (≈ 1.08 µM) | 0.41 (≈ 0.787 µM) |
| CC(=O)O[C@H]1C[C@@H]2CC[C@@H]3[C@H]([C@@H](O)C[C@@]4(C)[C@H]3C[C@@H]3O[C@@]5(C[C@H](C)C(C)(C)O5)[C@](C)(O)[C@@H]34)[C@@]2(C)C[C@H]1O | 1.07 (≈ 2.05 µM) | 0.46 (≈ 0.883 µM) | 0.72 (≈ 1.38 µM) | 0.21 (≈ 0.403 µM) |
| CC(=O)O[C@H]1C[C@@H]2CC[C@@H]3[C@H]([C@@H]4C[C@]56[C@H](O4)O[C@]4(C)[C@H]5[C@H](C[C@@H]36)O[C@]43C[C@H](C)C(C)(C)O3)[C@@]2(C)C[C@H]1OC(C)=O | > 20 | – | > 20 | > 20 |
| C[C@H]1C[C@]2(O[C@H]3C[C@H]4[C@@H]5CC[C@H]6C[C@H](O)[C@H](O)C[C@]6(C)[C@H]5[C@@H](O)C[C@@]45C(=O)O[C@]2(C)[C@@H]35)OC1(C)C | > 30 | 23.8 (≈ 48.6 µM) | > 30 | > 30 |
| C[C@H]1C[C@]2(O[C@H]3C[C@H]4[C@@H]5CC[C@H]6C[C@H](O)CC[C@]6(C)[C@H]5[C@@H](O)C[C@@]45C(=O)O[C@]2(C)[C@@H]35)OC1(C)C | > 20 | – | > 20 | > 20 |
| CC(=O)O[C@H]1C[C@@H]2CC[C@@H]3[C@H]([C@@H](O)C[C@]45[C@H](O)O[C@]6(C)[C@H]4[C@H](C[C@@H]35)O[C@]63C[C@H](C)C(C)(C)O3)[C@@]2(C)C[C@H]1OC(C)=O | 11.4 (≈ 19.7 µM) | – | > 20 | > 20 |
| CC(=O)O[C@@H]1CC[C@@]2(C)[C@@H](CC[C@@H]3[C@@H]2[C@@H](O)C[C@]24C(=O)O[C@]5(C)[C@H]2[C@H](C[C@@H]34)O[C@]52C[C@H](C)C(C)(C)O2)C1 | > 20 | – | > 20 | > 20 |
| CC(=O)O[C@@H]1C[C@@]2(C)[C@@H](CC[C@@H]3[C@@H]2[C@@H](O)C[C@]24C(=O)O[C@]5(C)[C@H]2[C@H](C[C@@H]34)O[C@]52C[C@H](C)C(C)(C)O2)C[C@@H]1O | > 30 | > 30 | 27.6 (≈ 51.8 µM) | > 30 |
| CC(=O)O[C@H]1C[C@@H]2CC[C@@H]3[C@H]([C@@H](O)C[C@]45C(=O)O[C@]6(C)[C@H]4[C@H](C[C@@H]35)O[C@]63C[C@H](C)C(C)(C)O3)[C@@]2(C)C[C@H]1OC(C)=O | 19.6 (≈ 34.1 µM) | – | > 20 | > 20 |
| CC(=O)O[C@@H]1CC[C@@]2(C)[C@@H](CC[C@@H]3[C@@H]2[C@@H]2C[C@]45[C@H](O2)O[C@]2(C)[C@H]4[C@H](C[C@@H]35)O[C@]23C[C@H](C)C(C)(C)O3)C1 | > 20 | – | > 20 | > 20 |
